EBI2 antag = blocks human EBI2 receptor beta-arrestin signaling; inhibition, % at 5 µM; actives 0.81% (n = 360,000); EBI2 beta-arrestin recruitment, luminescence, 7a,25-OHC stimulated; P32249; in the data active = inhibition above about 38%;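 note: enzyme fragment complementation signal reports receptor beta-arrestin coupling in cells; 0% = agonist plus DMSO wells and 100% = wells without agonist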
Target sequence (P32249 whole entry, looked up, the tested form may be a part): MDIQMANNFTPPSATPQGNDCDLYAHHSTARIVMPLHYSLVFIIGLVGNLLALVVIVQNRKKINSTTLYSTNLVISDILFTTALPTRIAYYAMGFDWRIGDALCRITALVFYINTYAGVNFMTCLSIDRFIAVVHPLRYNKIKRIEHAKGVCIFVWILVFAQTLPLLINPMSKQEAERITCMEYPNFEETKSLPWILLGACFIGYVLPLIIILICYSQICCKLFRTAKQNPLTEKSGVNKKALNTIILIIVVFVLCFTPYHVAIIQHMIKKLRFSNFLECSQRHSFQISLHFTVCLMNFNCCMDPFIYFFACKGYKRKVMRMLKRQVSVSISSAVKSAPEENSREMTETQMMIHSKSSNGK
GRIN3A LBD mod = NR3A (human) ligand-binding domain modulation | NR3A LBD differential scanning fluorimetry, Tm shift; 0% = protein alone, 100% = glycine-bound protein | AID 1259313 | actives 2.5% (n = 340,000) | Tm shift relative to glycine control, % at 25 µM;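 active = melting temperature shift of at least 10% of the positive control shift, at one fixed dose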
SENP1 inh = inhibitors of human SENP1 SUMO protease catalytic domain; recombinant SENP1 catalytic domain, CyPet-SUMO1-YPet FRET cleavage; inhibition, % at 10 µM; actives 0.21% (n = 360,000);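 active = inhibition at least 30% at 10 µM, raw YFP signal under a set limit, fluorescence ratio 0.5 to 1.5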;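 note: 0% = enzyme with DMSO and 100% = no enzyme wells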
Target sequence (Q9P0U3 419-644 limits assumed): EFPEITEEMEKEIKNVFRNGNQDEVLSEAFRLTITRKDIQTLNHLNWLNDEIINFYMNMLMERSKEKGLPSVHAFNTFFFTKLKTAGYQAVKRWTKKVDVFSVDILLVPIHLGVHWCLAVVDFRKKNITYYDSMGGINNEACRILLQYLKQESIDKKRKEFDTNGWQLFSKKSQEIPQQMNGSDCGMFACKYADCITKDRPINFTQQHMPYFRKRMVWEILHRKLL
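Compound: 10 µM single point, 0.5% DMSO; Test system: hSENP1 catalytic domain, recombinant; Timing: 50 min reaction at room temperature; Technique: FRET, CFP and YFP emission; Control set: no-enzyme wells low, DMSO-plus-enzyme wells high control.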
MPTP inh = permeability transition pore inhibition; isolated mouse mitochondria, Ca2+ swelling absorbance, 30 min; inhibition, % at 10 µM; actives 1.4% (n = 360,000); AID 602449;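 active = inhibition of 50% or more, scaled per plate between neutral and stimulator controls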;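 note: 0% = DMSO wells given calcium and 100% = 1 mM EGTA wells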
* marks the source's active call; other numbers are inactive results. This is a sample that favours compounds with a hit; in the whole collection about 4.4% have one here.

For COC(=O)c1cn(C(=O)c2ccc3c(c2)OCO3)c2ccccc12 the results were EBI2 antag -5, SENP1 inh 4 and MPTP inh -1.
Screening Cc1ccc(OCc2cc(C(=O)N3CCCC(O)C3)no2)cn1 (stereo unspecified) returned EBI2 antag -7, GRIN3A LBD mod 4, SENP1 inh 1 and MPTP inh 0.
`NC(=O)CCC(NC(=O)c1ccc(Cl)cc1)C(=O)O` (stereo unspecified) gave EBI2 antag 0, GRIN3A LBD mod -1, SENP1 inh 1 and MPTP inh -1.
CC(=O)c1ccc(NC(=S)Nc2ccc3cn[nH]c3c2)cc1 was read as EBI2 antag 2, GRIN3A LBD mod 10*, SENP1 inh -18 and MPTP inh 0.
For Cc1ccc(C(=O)NCCc2ccc(S(=O)(=O)N3CCCC3)cc2)cc1 the results were EBI2 antag 6, GRIN3A LBD mod -1, SENP1 inh 2 and MPTP inh 0.
COc1ccc(S(=O)(=O)N2CCN(C(=O)c3cccc(Cl)c3)CC2)cc1 was read as EBI2 antag -2, GRIN3A LBD mod 1, SENP1 inh 0 and MPTP inh 0.
Screening CCn1c2ccccc2c2cc(/C=N/NC(=O)c3cc(O)cc(O)c3)ccc21 returned EBI2 antag -1, GRIN3A LBD mod 21*, SENP1 inh -1 and MPTP inh 0.
Screening CNS(=O)(=O)c1cccc(C(=O)OCC(=O)c2ccc[nH]2)c1 returned EBI2 antag -7, GRIN3A LBD mod 39*, SENP1 inh -8 and MPTP inh -2.
`CCOC(=O)C1CCCCN1Cc1ccccc1C(F)(F)F` (stereo unspecified) gave EBI2 antag 5, GRIN3A LBD mod 1, SENP1 inh 2 and MPTP inh 1.
COc1ccc(C2=CC(=O)C[C@H](c3ccc(OC)c(OC)c3)C2)cn1 was read as EBI2 antag -7, GRIN3A LBD mod 0, SENP1 inh 2 and MPTP inh 1.
For CCOC(=O)c1cc2c(s1)-c1c(C)cccc1OC2 the results were EBI2 antag 5, GRIN3A LBD mod -1, SENP1 inh -33 and MPTP inh 2.
`CCOc1ccc(NC(=O)CCCN2C(=S)NC(C)(C)CC2C)cc1` (stereo unspecified) gave EBI2 antag -6, GRIN3A LBD mod 12*, SENP1 inh 2 and MPTP inh -1.
For O=[N+]([O-])c1ccc2[nH]c(=S)[nH]c2c1 the results were EBI2 antag -2, GRIN3A LBD mod -9, SENP1 inh 2 and MPTP inh -3.
`COc1ccc(-c2cn[nH]c2-c2ccc(OCc3ccccc3F)cc2O)cc1OC` gave EBI2 antag 17, GRIN3A LBD mod 4, SENP1 inh 0 and MPTP inh 6.
For O=C(CSc1nnc2ccccn12)Nc1cccc(S(=O)(=O)N2CCOCC2)c1 the results were EBI2 antag -3, GRIN3A LBD mod 10*, SENP1 inh 0 and MPTP inh -1.
For O=C1N=c2ccccc2=C1c1sc(Nc2cccc(O)c2)nc1O the results were EBI2 antag 6, GRIN3A LBD mod 25*, SENP1 inh -2 and MPTP inh 2.
For Cc1cccc(S(=O)(=O)N(CC(=O)Nc2ccccc2C)Cc2ccco2)c1 the results were EBI2 antag 3, GRIN3A LBD mod 11*, SENP1 inh 1 and MPTP inh 1.
COCCn1c(=NC(C)=O)sc2cc([N+](=O)[O-])ccc21 was read as EBI2 antag -1, GRIN3A LBD mod 27*, SENP1 inh -14 and MPTP inh 2.
Oc1cccc(-c2nc3ccc4ccccc4c3c3c2CCC3)c1 was read as EBI2 antag -12, GRIN3A LBD mod 12*, SENP1 inh -1 and MPTP inh -2.
Nc1ccc(-c2nc3c(ccc4ccccc43)[nH]2)cc1 was read as EBI2 antag 4, GRIN3A LBD mod 11*, SENP1 inh -44 and MPTP inh 1.
For O=C1NC(=Nc2ccccc2Cl)S/C1=C\c1cc([N+](=O)[O-])ccc1O the results were EBI2 antag 5, GRIN3A LBD mod 20*, SENP1 inh 32 and MPTP inh 6.
Screening CC(C)(C)[C@H]1COC(=O)[C@H](NC(=O)OCC2c3ccccc3-c3ccccc32)C/C=C\C[C@@H](CC(=O)N[C@@H](CO)Cc2ccccc2)C(=O)N1 returned EBI2 antag -3, GRIN3A LBD mod -2, SENP1 inh -5 and MPTP inh 0.
CCOC(=O)/C(C#N)=C/c1ccc(OC(=O)c2ccco2)c(OCC)c1 was read as EBI2 antag -3, GRIN3A LBD mod 10*, SENP1 inh -145 and MPTP inh 2.
Cc1ccc(-c2cc(C(=O)Nc3ccc(S(=O)(=O)Nc4nccs4)cc3)c3ccccc3n2)c(C)c1 was read as EBI2 antag 16, GRIN3A LBD mod 15*, SENP1 inh 4 and MPTP inh 2.
For CCN(CC)c1ccc(C=Nc2ccc(C)cc2)c(O)c1 the results were EBI2 antag 2, GRIN3A LBD mod 13*, SENP1 inh -6 and MPTP inh 0.
For CC(=O)c1sc2nc(-c3ccc(C)cc3)c3c(c2c1N)CCCC3 the results were EBI2 antag 11, GRIN3A LBD mod 10*, SENP1 inh -29 and MPTP inh 4.
For Cc1ccc(-c2[nH]ncc2C(=O)c2ccc(Br)cc2)c(O)c1 the results were EBI2 antag 2, SENP1 inh 1 and MPTP inh 2.
Screening O=C(O)Cc1ccc(NC(=O)Nc2cccc(Cl)c2)cc1 returned EBI2 antag -7, GRIN3A LBD mod -1, SENP1 inh 2 and MPTP inh 0.
For CN1CCN(NC(=O)/C=C/c2ccc(C(C)(C)C)cc2)CC1 the results were EBI2 antag 7, GRIN3A LBD mod 2, SENP1 inh 1 and MPTP inh 0.
Screening CCN(CC)c1ccc2c(c1)oc(=O)c1c(Cl)cc(=O)oc12 returned EBI2 antag 62*, GRIN3A LBD mod 0, SENP1 inh -25 and MPTP inh 0.
For COc1ccc(CC2(C)OC(c3ccncc3)=NN2C(C)=O)cc1 (stereo unspecified) the results were EBI2 antag 6, GRIN3A LBD mod -1, SENP1 inh -2 and MPTP inh -1.
Screening Cc1ccc(Oc2ccc(-c3nc(N)nc(N)n3)cc2)cc1C returned EBI2 antag 0, GRIN3A LBD mod 14*, SENP1 inh 2 and MPTP inh 0.
For COc1cccc(-n2nnc(S(=O)(=O)c3ccc(C)cc3)c2N)c1 the results were EBI2 antag -5, GRIN3A LBD mod 1, SENP1 inh -2 and MPTP inh 4.
COC1=C(Br)C(=O)c2ncccc2C1=O was read as EBI2 antag -27, GRIN3A LBD mod 0, SENP1 inh 8 and MPTP inh 3.
Screening O=C(/C=C/c1ccc(F)cc1)c1ccccc1Br returned EBI2 antag -6, GRIN3A LBD mod 0, SENP1 inh 1 and MPTP inh -1.
`CC1=NN(c2ccc(F)cc2)C(=O)C1C(c1cccc(O)c1)c1c(C)[nH]n(-c2ccc(F)cc2)c1=O` (stereo unspecified) gave EBI2 antag 9, GRIN3A LBD mod 6, SENP1 inh 2 and MPTP inh 3.

From PubChem
